Several values for one entry are separate records, joined by “and”; a condition that tells them apart may be missing. Identical values can stand only once.
Test system: HEK-293T
Assay: Multiplex assay against HEK293T
Format: toxicity, cell-based
Settings: human
Outline: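 Four dyes were applied at seeding to live cells: Hoechst33342, BioTracker Green Microtubule Cytoskeleton Dye, MitoTracker Red and Annexin V Alexa Fluor 680. Imaging after compound addition used a CQ1 microscope at 37°C and 5% CO2. CellPathfinder machine-learning gating then sorted cells into Hoechst high-intensity objects or normal cells, normal cells into healthy, pyknosed or fragmented nuclei, and pyknosed cells into mitotic or apoptotic, with tubulin, mitochondrial-mass and membrane-permeability phenotypes given as per cents of healthy-nucleus cells.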

[1] = 12 h, 1 µM, compound concentration 1 uM
[2] = 12 h, 10 µM, compound concentration 10 uM
[3] = 24 h, 1 µM, compound concentration 1 uM
[4] = 24 h, 10 µM, compound concentration 10 uM
[5] = 48 h, 1 µM, compound concentration 1 uM
[6] = 48 h, 10 µM, compound concentration 10 uM

## S=C(NCCCc1c[nH]cn1)NCCCN(Cc1ccc(Cl)c(Cl)c1)c1ccc(Br)cn1
[1]
  Population Apoptotic (%): 39% and 53%
  Population Fragmented Nuclei (%): 8% and 5%
  Population Healthy Nuclei (%): 78% and 79%
  Population Hoechst High Intensity Objects (%): 17% and 6%
  Population Membrane Permeable-Phenotype (%): 0%
  Population Mitochondria Different-Phenotype (%): 50% and 58%
  Population Mitotic Cells (%): 60% and 46%
  Population Normal (%): 82% and 93%
  Population Pyknosed Nuclei (%): 13% and 14%
  Population Tubulin-Different-Phenotype (%): 36% and 35%
  Total Cell Count: 378 and 294
[2]
  Population Apoptotic (%): 90% and 77%
  Population Fragmented Nuclei (%): 4% and 8%
  Population Healthy Nuclei (%): 57% and 71%
  Population Hoechst High Intensity Objects (%): 33% and 19%
  Population Membrane Permeable-Phenotype (%): 0%
  Population Mitochondria Different-Phenotype (%): 77% and 84%
  Population Mitotic Cells (%): 9% and 22%
  Population Normal (%): 66% and 80%
  Population Pyknosed Nuclei (%): 38% and 19%
  Population Tubulin-Different-Phenotype (%): 78%
  Total Cell Count: 242 and 229
[3]
  Population Apoptotic (%): 39% and 41%
  Population Fragmented Nuclei (%): 10% and 9%
  Population Healthy Nuclei (%): 73% and 81%
  Population Hoechst High Intensity Objects (%): 22% and 13%
  Population Membrane Permeable-Phenotype (%): 0%
  Population Mitochondria Different-Phenotype (%): 45% and 48%
  Population Mitotic Cells (%): 60% and 58%
  Population Normal (%): 77% and 86%
  Population Pyknosed Nuclei (%): 16% and 9%
  Population Tubulin-Different-Phenotype (%): 32%
  Total Cell Count: 326 and 301
[4]
  Population Apoptotic (%): 85% and 82%
  Population Fragmented Nuclei (%): 11% and 16%
  Population Healthy Nuclei (%): 49% and 59%
  Population Hoechst High Intensity Objects (%): 48% and 39%
  Population Membrane Permeable-Phenotype (%): 1% and 0%
  Population Mitochondria Different-Phenotype (%): 75% and 82%
  Population Mitotic Cells (%): 14% and 17%
  Population Normal (%): 51% and 61%
  Population Pyknosed Nuclei (%): 39% and 23%
  Population Tubulin-Different-Phenotype (%): 78%
  Total Cell Count: 237 and 200
[5]
  Population Apoptotic (%): 47% and 36%
  Population Fragmented Nuclei (%): 14% and 17%
  Population Healthy Nuclei (%): 65% and 73%
  Population Hoechst High Intensity Objects (%): 36% and 27%
  Population Membrane Permeable-Phenotype (%): 3% and 0%
  Population Mitochondria Different-Phenotype (%): 38% and 32%
  Population Mitotic Cells (%): 52% and 63%
  Population Normal (%): 63% and 72%
  Population Pyknosed Nuclei (%): 19% and 9%
  Population Tubulin-Different-Phenotype (%): 29% and 19%
  Total Cell Count: 307 and 277
[6]
  Population Apoptotic (%): 84% and 75%
  Population Fragmented Nuclei (%): 23% and 21%
  Population Healthy Nuclei (%): 23%
  Population Hoechst High Intensity Objects (%): 75% and 67%
  Population Membrane Permeable-Phenotype (%): 0%
  Population Mitochondria Different-Phenotype (%): 86% and 80%
  Population Mitotic Cells (%): 15% and 25%
  Population Normal (%): 24% and 32%
  Population Pyknosed Nuclei (%): 52% and 55%
  Population Tubulin-Different-Phenotype (%): 53% and 40%
  Total Cell Count: 256 and 203

## CCCCC(=O)N(Cc1ccc(-c2ccccc2-c2nnn[nH]2)cc1)[C@H](C(=O)O)C(C)C
[1]
  Population Apoptotic (%): 44% and 40%
  Population Fragmented Nuclei (%): 7% and 6%
  Population Healthy Nuclei (%): 80% and 74%
  Population Hoechst High Intensity Objects (%): 9% and 11%
  Population Membrane Permeable-Phenotype (%): 0%
  Population Mitochondria Different-Phenotype (%): 36% and 49%
  Population Mitotic Cells (%): 55% and 59%
  Population Normal (%): 90% and 88%
  Population Pyknosed Nuclei (%): 12% and 18%
  Population Tubulin-Different-Phenotype (%): 16% and 21%
  Total Cell Count: 469 and 290
[2]
  Population Apoptotic (%): 21% and 51%
  Population Fragmented Nuclei (%): 7% and 5%
  Population Healthy Nuclei (%): 83% and 81%
  Population Hoechst High Intensity Objects (%): 5% and 10%
  Population Membrane Permeable-Phenotype (%): 0%
  Population Mitochondria Different-Phenotype (%): 30% and 63%
  Population Mitotic Cells (%): 78% and 48%
  Population Normal (%): 94% and 89%
  Population Pyknosed Nuclei (%): 8% and 13%
  Population Tubulin-Different-Phenotype (%): 19%
  Total Cell Count: 507 and 310
[3]
  Population Apoptotic (%): 30% and 32%
  Population Fragmented Nuclei (%): 11% and 9%
  Population Healthy Nuclei (%): 78% and 82%
  Population Hoechst High Intensity Objects (%): 5% and 6%
  Population Membrane Permeable-Phenotype (%): 0%
  Population Mitochondria Different-Phenotype (%): 21% and 26%
  Population Mitotic Cells (%): 70% and 67%
  Population Normal (%): 94% and 93%
  Population Pyknosed Nuclei (%): 10% and 8%
  Population Tubulin-Different-Phenotype (%): 12%
  Total Cell Count: 630 and 429
[4]
  Population Apoptotic (%): 20% and 35%
  Population Fragmented Nuclei (%): 9%
  Population Healthy Nuclei (%): 82%
  Population Hoechst High Intensity Objects (%): 5% and 7%
  Population Membrane Permeable-Phenotype (%): 0%
  Population Mitochondria Different-Phenotype (%): 19% and 30%
  Population Mitotic Cells (%): 79% and 64%
  Population Normal (%): 94% and 92%
  Population Pyknosed Nuclei (%): 7%
  Population Tubulin-Different-Phenotype (%): 11% and 13%
  Total Cell Count: 663 and 420
[5]
  Population Apoptotic (%): 18% and 19%
  Population Fragmented Nuclei (%): 13% and 14%
  Population Healthy Nuclei (%): 80% and 79%
  Population Hoechst High Intensity Objects (%): 2% and 3%
  Population Membrane Permeable-Phenotype (%): 1% and 0%
  Population Mitochondria Different-Phenotype (%): 12% and 16%
  Population Mitotic Cells (%): 81% and 80%
  Population Normal (%): 97% and 96%
  Population Pyknosed Nuclei (%): 5% and 6%
  Population Tubulin-Different-Phenotype (%): 7% and 9%
  Total Cell Count: 1024 and 653
[6]
  Population Apoptotic (%): 14% and 15%
  Population Fragmented Nuclei (%): 14%
  Population Healthy Nuclei (%): 81% and 78%
  Population Hoechst High Intensity Objects (%): 1% and 2%
  Population Membrane Permeable-Phenotype (%): 2% and 0%
  Population Mitochondria Different-Phenotype (%): 8% and 17%
  Population Mitotic Cells (%): 85% and 84%
  Population Normal (%): 98% and 97%
  Population Pyknosed Nuclei (%): 3% and 7%
  Population Tubulin-Different-Phenotype (%): 8%
  Total Cell Count: 1205 and 623

## CC(F)(F)CN1CCOc2c(nn(-c3ccccc3Cl)c2-c2ccc(Cl)cc2)C1=O
[1]
  Population Apoptotic (%): 29% and 64%
  Population Healthy Nuclei (%): 77% and 78%
  Population Membrane Permeable-Phenotype (%): 0%
  Population Mitochondria Different-Phenotype (%): 43% and 53%
  Population Mitotic Cells (%): 70% and 35%
  Population Normal (%): 93% and 91%
  Population Pyknosed Nuclei (%): 12% and 16%
  Total Cell Count: 397 and 369
[2]
  Population Apoptotic (%): 57% and 43%
  Population Healthy Nuclei (%): 73% and 75%
  Population Membrane Permeable-Phenotype (%): 0%
  Population Mitochondria Different-Phenotype (%): 78% and 84%
  Population Mitotic Cells (%): 42% and 56%
  Population Normal (%): 89% and 94%
  Population Pyknosed Nuclei (%): 22% and 18%
  Total Cell Count: 384 and 397
[3]
  Population Apoptotic (%): 25% and 43%
  Population Healthy Nuclei (%): 79% and 84%
  Population Membrane Permeable-Phenotype (%): 0%
  Population Mitochondria Different-Phenotype (%): 22% and 31%
  Population Mitotic Cells (%): 74% and 56%
  Population Normal (%): 97% and 93%
  Population Pyknosed Nuclei (%): 11% and 8%
  Total Cell Count: 568 and 478
[4]
  Population Apoptotic (%): 57% and 41%
  Population Healthy Nuclei (%): 76% and 80%
  Population Membrane Permeable-Phenotype (%): 0%
  Population Mitochondria Different-Phenotype (%): 71% and 79%
  Population Mitotic Cells (%): 42% and 58%
  Population Normal (%): 92% and 94%
  Population Pyknosed Nuclei (%): 15%
  Population Tubulin-Different-Phenotype (%): 50%
  Total Cell Count: 450 and 477
[5]
  Population Apoptotic (%): 22% and 25%
  Population Healthy Nuclei (%): 77% and 79%
  Population Membrane Permeable-Phenotype (%): 1%
  Population Mitochondria Different-Phenotype (%): 14% and 23%
  Population Mitotic Cells (%): 77% and 74%
  Population Normal (%): 99% and 97%
  Population Pyknosed Nuclei (%): 7%
  Population Tubulin-Different-Phenotype (%): 8%
  Total Cell Count: 1015 and 734
[6]
  Population Apoptotic (%): 55% and 35%
  Population Healthy Nuclei (%): 74% and 78%
  Population Membrane Permeable-Phenotype (%): 0%
  Population Mitochondria Different-Phenotype (%): 62% and 68%
  Population Mitotic Cells (%): 44% and 65%
  Population Normal (%): 93%
  Population Pyknosed Nuclei (%): 11%
  Total Cell Count: 540 and 558

## COc1ccc2nc3ccc(OC)cc3c(SCCCN)c2c1.Cl
[1]
  Population Apoptotic (%): 9.64% and 17.91%
  Population Fragmented Nuclei (%): 1.39% and 4.49%
  Population Hoechst High Intensity Objects (%): 0.55% and 0%
  Population Membrane Permeable-Phenotype (%): 1.06% and 0%
  Population Mitotic Cells (%): 90.36% and 82.09%
  Population Normal (%): 99.45% and 100%
  Population Pyknosed Nuclei (%): 46.24% and 85.9%
  Population Tubulin-Different-Phenotype (%): 5.85% and 13.33%
  Total Cell Count: 361 and 156
[2]
  Population Apoptotic (%): 19.66% and 51.55%
  Population Fragmented Nuclei (%): 81.39% and 89.94%
  Population Healthy Nuclei (%): 8.58% and 2.44%
  Population Hoechst High Intensity Objects (%): 3.16% and 0.62%
  Population Membrane Permeable-Phenotype (%): 0% and 3.23%
  Population Mitochondria Different-Phenotype (%): 15% and 9.68%
  Population Mitotic Cells (%): 80.34% and 48.45%
  Population Normal (%): 96.84% and 99.38%
  Population Pyknosed Nuclei (%): 10.03% and 7.63%
  Population Tubulin-Different-Phenotype (%): 31% and 48.39%
  Total Cell Count: 1204 and 1280
[3]
  Population Apoptotic (%): 11.89% and 22.43%
  Population Fragmented Nuclei (%): 1.64% and 2.45%
  Population Healthy Nuclei (%): 72.36% and 31.9%
  Population Hoechst High Intensity Objects (%): 0% and 0.61%
  Population Membrane Permeable-Phenotype (%): 1.51% and 3.85%
  Population Mitochondria Different-Phenotype (%): 22.86% and 15.38%
  Population Mitotic Cells (%): 88.11% and 77.57%
  Population Normal (%): 100% and 99.39%
  Population Pyknosed Nuclei (%): 26% and 65.64%
  Population Tubulin-Different-Phenotype (%): 16.33% and 11.54%
[4]
  Population Apoptotic (%): 66.98% and 59.74%
  Population Fragmented Nuclei (%): 80.88% and 91.28%
  Population Healthy Nuclei (%): 10.6% and 3.22%
  Population Hoechst High Intensity Objects (%): 1.74% and 0.85%
  Population Membrane Permeable-Phenotype (%): 2.27% and 2.22%
  Population Mitochondria Different-Phenotype (%): 31.06% and 15.56%
  Population Mitotic Cells (%): 33.02% and 40.26%
  Population Normal (%): 98.26% and 99.15%
  Population Pyknosed Nuclei (%): 8.51% and 5.5%
  Population Tubulin-Different-Phenotype (%): 37.88% and 35.56%
  Total Cell Count: 1267 and 1411
[5]
  Population Fragmented Nuclei (%): 3.15% and 5.62%
  Population Healthy Nuclei (%): 85.43% and 51.69%
  Population Hoechst High Intensity Objects (%): 0.08% and 0.56%
  Population Membrane Permeable-Phenotype (%): 4.52% and 2.17%
  Population Mitochondria Different-Phenotype (%): 15.94% and 31.52%
  Population Mitotic Cells (%): 95.17% and 75%
  Population Normal (%): 99.92% and 99.44%
[6]
  Population Apoptotic (%): 52.58% and 29.51%
  Population Fragmented Nuclei (%): 73.59% and 92.69%
  Population Hoechst High Intensity Objects (%): 4.79% and 2.09%
  Population Membrane Permeable-Phenotype (%): 4.62% and 6.67%
  Population Mitochondria Different-Phenotype (%): 54.23% and 53.33%
  Population Mitotic Cells (%): 47.42% and 70.49%
  Population Normal (%): 95.21% and 97.91%
  Population Pyknosed Nuclei (%): 7.17% and 4.2%
  Total Cell Count: 1420 and 1482

Reference: ChEMBL document CHEMBL5724801, “EUbOPEN Chemogenomics Library - Multiplex” (2024)
